From ChEMBL document CHEMBL1126160, “Synthesis and structure-activity relationships of 7-diazabicycloalkylquinolones, including danofloxacin, a new quinolone antibacterial agent for veterinary medicine” (J Med Chem, 1992)
≈ marks a conversion by molar mass, not a printed value.

System: not listed separately
Assay: In vitro evaluation for antibacterial activity against anaerobically grown Treponema hyodysenteriae (94A007)
Assay type: functional
Settings: Brachyspira hyodysenteriae

Structure (SMILES)	MIC
Cl.O.O=C(O)c1cn(CCF)c2c(F)c(N3CCN4CCC3CC4)c(F)cc2c1=O	6.25 µg/mL
O=C(O)c1cn(C2CC2)c2c(F)c(N3C[C@@H]4C[C@H]3CN4)c(F)cc2c1=O	1.56 µg/mL (≈ 4.32 µM)
CN1[C@@H]2CCC[C@H]1CN(c1cc3c(cc1F)c(=O)c(C(=O)O)cn3C1CC1)C2.Cl	> 3.13 µg/mL
O=C(O)c1cn(-c2ccc(F)cc2)c2c(F)c(N3C[C@@H]4C[C@H]3CN4)c(F)cc2c1=O	0.78 µg/mL (≈ 1.88 µM)
O=C(O)c1cn(-c2ccc(F)cc2)c2cc(N3CCN4CCCC3C4)c(F)cc2c1=O (configuration not stated)	0.2 µg/mL (≈ 0.47 µM)
Cl.O.O=C(O)c1cn(CCF)c2cc(N3CCN4CCC3CC4)c(F)cc2c1=O	1.56 µg/mL

System: Escherichia coli
Assay: In vitro antibacterial activity against aerobically grown Escherichia coli (51A538)
Assay type: functional
Settings: not given
How it was run: (§1)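 Agar dilution MICs. Aerobic strains were tested on brain heart infusion agar and incubated aerobically at 37 °C for 18–20 h.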

Structure (SMILES)	MIC
Cl.O.O=C(O)c1cn(CCF)c2c(F)c(N3CCN4CCC3CC4)c(F)cc2c1=O	0.39 µg/mL
O=C(O)c1cn(C2CC2)c2c(F)c(N3C[C@@H]4C[C@H]3CN4)c(F)cc2c1=O	0.01 µg/mL (≈ 0.0277 µM)
CN1[C@@H]2CCC[C@H]1CN(c1cc3c(cc1F)c(=O)c(C(=O)O)cn3C1CC1)C2.Cl	0.39 µg/mL
O=C(O)c1cn(-c2ccc(F)cc2)c2c(F)c(N3C[C@@H]4C[C@H]3CN4)c(F)cc2c1=O	0.1 µg/mL (≈ 0.241 µM)
O=C(O)c1cn(-c2ccc(F)cc2)c2cc(N3CCN4CCCC3C4)c(F)cc2c1=O (configuration not stated)	0.1 µg/mL (≈ 0.235 µM)
Cl.O.O=C(O)c1cn(CCF)c2cc(N3CCN4CCC3CC4)c(F)cc2c1=O	0.2 µg/mL

System: Clostridium perfringens
Assay: microbe, parasite or virus in culture
Assay type: functional
Settings: not given

Structure (SMILES)	MIC
Cl.O.O=C(O)c1cn(CCF)c2c(F)c(N3CCN4CCC3CC4)c(F)cc2c1=O	0.78 µg/mL
O=C(O)c1cn(C2CC2)c2c(F)c(N3C[C@@H]4C[C@H]3CN4)c(F)cc2c1=O	0.05 µg/mL (≈ 0.138 µM)
CN1[C@@H]2CCC[C@H]1CN(c1cc3c(cc1F)c(=O)c(C(=O)O)cn3C1CC1)C2.Cl	0.39 µg/mL
O=C(O)c1cn(-c2ccc(F)cc2)c2c(F)c(N3C[C@@H]4C[C@H]3CN4)c(F)cc2c1=O	0.2 µg/mL (≈ 0.481 µM)
O=C(O)c1cn(-c2ccc(F)cc2)c2cc(N3CCN4CCCC3C4)c(F)cc2c1=O (configuration not stated)	0.2 µg/mL (≈ 0.47 µM)
Cl.O.O=C(O)c1cn(CCF)c2cc(N3CCN4CCC3CC4)c(F)cc2c1=O	0.2 µg/mL

System: Actinobacillus pleuropneumoniae
Assay: In vitro antibacterial activity against anaerobically grown Actinobacillus pleuropneumoniae ([…])
Assay type: functional
Settings: not given
How it was run: (§2)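 Agar dilution MICs. Anaerobic strains were tested on tryptose agar with 5% bovine blood and incubated 48 h at 39 °C in an anaerobe chamber under N2/CO2/H2 (80:10:10).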

Structure (SMILES)	MIC
Cl.O.O=C(O)c1cn(CCF)c2c(F)c(N3CCN4CCC3CC4)c(F)cc2c1=O	< 0.05 µg/mL
O=C(O)c1cn(C2CC2)c2c(F)c(N3C[C@@H]4C[C@H]3CN4)c(F)cc2c1=O	< 0.005 µg/mL
CN1[C@@H]2CCC[C@H]1CN(c1cc3c(cc1F)c(=O)c(C(=O)O)cn3C1CC1)C2.Cl	0.1 µg/mL
O=C(O)c1cn(-c2ccc(F)cc2)c2c(F)c(N3C[C@@H]4C[C@H]3CN4)c(F)cc2c1=O	0.1 µg/mL (≈ 0.241 µM)
O=C(O)c1cn(-c2ccc(F)cc2)c2cc(N3CCN4CCCC3C4)c(F)cc2c1=O (configuration not stated)	0.05 µg/mL (≈ 0.118 µM)
Cl.O.O=C(O)c1cn(CCF)c2cc(N3CCN4CCC3CC4)c(F)cc2c1=O	0.02 µg/mL

System: Phocaeicola vulgatus
Assay: In vitro antibacterial activity against anaerobically grown Bacteroides vulgatus (78D029)
Assay type: functional
Settings: not given
How it was run: as §2

Structure (SMILES)	MIC
Cl.O.O=C(O)c1cn(CCF)c2c(F)c(N3CCN4CCC3CC4)c(F)cc2c1=O	6.25 µg/mL
O=C(O)c1cn(C2CC2)c2c(F)c(N3C[C@@H]4C[C@H]3CN4)c(F)cc2c1=O	1.56 µg/mL (≈ 4.32 µM)
CN1[C@@H]2CCC[C@H]1CN(c1cc3c(cc1F)c(=O)c(C(=O)O)cn3C1CC1)C2.Cl	1.56 µg/mL
O=C(O)c1cn(-c2ccc(F)cc2)c2c(F)c(N3C[C@@H]4C[C@H]3CN4)c(F)cc2c1=O	> 3.13 µg/mL
O=C(O)c1cn(-c2ccc(F)cc2)c2cc(N3CCN4CCCC3C4)c(F)cc2c1=O (configuration not stated)	0.39 µg/mL (≈ 0.917 µM)
Cl.O.O=C(O)c1cn(CCF)c2cc(N3CCN4CCC3CC4)c(F)cc2c1=O	> 3.13 µg/mL

System: Salmonella enterica
Assay: In vitro antibacterial activity against aerobically grown Salmonella choleraesuis (58B015)
Assay type: functional
Settings: not given

Structure (SMILES)	MIC
Cl.O.O=C(O)c1cn(CCF)c2c(F)c(N3CCN4CCC3CC4)c(F)cc2c1=O	0.2 µg/mL
O=C(O)c1cn(C2CC2)c2c(F)c(N3C[C@@H]4C[C@H]3CN4)c(F)cc2c1=O	0.01 µg/mL (≈ 0.0277 µM)
CN1[C@@H]2CCC[C@H]1CN(c1cc3c(cc1F)c(=O)c(C(=O)O)cn3C1CC1)C2.Cl	0.39 µg/mL
O=C(O)c1cn(-c2ccc(F)cc2)c2c(F)c(N3C[C@@H]4C[C@H]3CN4)c(F)cc2c1=O	0.2 µg/mL (≈ 0.481 µM)
O=C(O)c1cn(-c2ccc(F)cc2)c2cc(N3CCN4CCCC3C4)c(F)cc2c1=O (configuration not stated)	0.2 µg/mL (≈ 0.47 µM)
Cl.O.O=C(O)c1cn(CCF)c2cc(N3CCN4CCC3CC4)c(F)cc2c1=O	0.1 µg/mL

System: Bordetella bronchiseptica
Assay: In vitro antibacterial activity against aerobically grown Bordetella bronchiseptica (73A009)
Assay type: functional
Settings: not given
How it was run: as §1

Structure (SMILES)	MIC
Cl.O.O=C(O)c1cn(CCF)c2c(F)c(N3CCN4CCC3CC4)c(F)cc2c1=O	6.25 µg/mL
O=C(O)c1cn(C2CC2)c2c(F)c(N3C[C@@H]4C[C@H]3CN4)c(F)cc2c1=O	0.39 µg/mL (≈ 1.08 µM)
CN1[C@@H]2CCC[C@H]1CN(c1cc3c(cc1F)c(=O)c(C(=O)O)cn3C1CC1)C2.Cl	1.56 µg/mL
O=C(O)c1cn(-c2ccc(F)cc2)c2c(F)c(N3C[C@@H]4C[C@H]3CN4)c(F)cc2c1=O	> 1.56 µg/mL
O=C(O)c1cn(-c2ccc(F)cc2)c2cc(N3CCN4CCCC3C4)c(F)cc2c1=O (configuration not stated)	1.56 µg/mL (≈ 3.67 µM)
Cl.O.O=C(O)c1cn(CCF)c2cc(N3CCN4CCC3CC4)c(F)cc2c1=O	1.56 µg/mL

System: Staphylococcus aureus
Assay: In vitro antibacterial activity against aerobically grown Staphylococcus aureus (54B004)
Assay type: functional
Settings: not given
How it was run: as §1

Structure (SMILES)	MIC
Cl.O.O=C(O)c1cn(CCF)c2c(F)c(N3CCN4CCC3CC4)c(F)cc2c1=O	0.78 µg/mL
O=C(O)c1cn(C2CC2)c2c(F)c(N3C[C@@H]4C[C@H]3CN4)c(F)cc2c1=O	0.39 µg/mL (≈ 1.08 µM)
CN1[C@@H]2CCC[C@H]1CN(c1cc3c(cc1F)c(=O)c(C(=O)O)cn3C1CC1)C2.Cl	0.2 µg/mL
O=C(O)c1cn(-c2ccc(F)cc2)c2c(F)c(N3C[C@@H]4C[C@H]3CN4)c(F)cc2c1=O	0.78 µg/mL (≈ 1.88 µM)
O=C(O)c1cn(-c2ccc(F)cc2)c2cc(N3CCN4CCCC3C4)c(F)cc2c1=O (configuration not stated)	0.1 µg/mL (≈ 0.235 µM)
Cl.O.O=C(O)c1cn(CCF)c2cc(N3CCN4CCC3CC4)c(F)cc2c1=O	0.78 µg/mL

System: Escherichia coli
Assay: Escherichia coli DNA cleavage endpoint value which is the minimum amount required (in micro g/mL) to induce detectable cleavage of supercoiled pBR322 substrate to linear form (gyrase)
Assay type: functional
Settings: read-out: MIC
How it was run: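 DNA gyrase A and B subunits were purified from E. coli overproducers. About 2 units of holoenzyme were incubated with pBR322 in Tris-HCl pH 7.5 containing MgCl2, spermidine, DTT, 0.2 mM ATP, BSA and tRNA. Drug was added as 2-fold serial dilutions, and reactions ran for 60 min at 25 °C. Reactions were stopped with SDS and proteinase K, then run on agarose and stained with ethidium. The endpoint was the lowest concentration giving detectable linear DNA.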

Structure (SMILES)	minimum concentration inducing gyrase-mediated DNA cleavage
Cl.O.O=C(O)c1cn(CCF)c2c(F)c(N3CCN4CCC3CC4)c(F)cc2c1=O	0.19 µg/mL
O=C(O)c1cn(C2CC2)c2c(F)c(N3C[C@@H]4C[C@H]3CN4)c(F)cc2c1=O	0.09 µg/mL
CN1[C@@H]2CCC[C@H]1CN(c1cc3c(cc1F)c(=O)c(C(=O)O)cn3C1CC1)C2.Cl	1.56 µg/mL
O=C(O)c1cn(-c2ccc(F)cc2)c2c(F)c(N3C[C@@H]4C[C@H]3CN4)c(F)cc2c1=O	0.78 µg/mL
O=C(O)c1cn(-c2ccc(F)cc2)c2cc(N3CCN4CCCC3C4)c(F)cc2c1=O (configuration not stated)	0.78 µg/mL
Cl.O.O=C(O)c1cn(CCF)c2cc(N3CCN4CCC3CC4)c(F)cc2c1=O	0.39 µg/mL

System: not listed separately
Assay: In vitro antibacterial activity against Aerobically grown Pasteurella haemolytica (59B018)
Assay type: functional
Settings: Mannheimia haemolytica
How it was run: as §1

Structure (SMILES)	MIC
Cl.O.O=C(O)c1cn(CCF)c2c(F)c(N3CCN4CCC3CC4)c(F)cc2c1=O	< 0.05 µg/mL
O=C(O)c1cn(C2CC2)c2c(F)c(N3C[C@@H]4C[C@H]3CN4)c(F)cc2c1=O	0.005 µg/mL (≈ 0.0138 µM)
CN1[C@@H]2CCC[C@H]1CN(c1cc3c(cc1F)c(=O)c(C(=O)O)cn3C1CC1)C2.Cl	0.2 µg/mL
O=C(O)c1cn(-c2ccc(F)cc2)c2c(F)c(N3C[C@@H]4C[C@H]3CN4)c(F)cc2c1=O	0.1 µg/mL (≈ 0.241 µM)
O=C(O)c1cn(-c2ccc(F)cc2)c2cc(N3CCN4CCCC3C4)c(F)cc2c1=O (configuration not stated)	0.05 µg/mL (≈ 0.118 µM)
Cl.O.O=C(O)c1cn(CCF)c2cc(N3CCN4CCC3CC4)c(F)cc2c1=O	0.02 µg/mL

System: Pasteurella multocida
Assay: In vitro antibacterial activity against aerobically grown Pasteurella multocida (59A006)
Assay type: functional
Settings: not given
How it was run: as §1

Structure (SMILES)	MIC
Cl.O.O=C(O)c1cn(CCF)c2c(F)c(N3CCN4CCC3CC4)c(F)cc2c1=O	0.2 µg/mL
O=C(O)c1cn(C2CC2)c2c(F)c(N3C[C@@H]4C[C@H]3CN4)c(F)cc2c1=O	0.005 µg/mL (≈ 0.0138 µM)
CN1[C@@H]2CCC[C@H]1CN(c1cc3c(cc1F)c(=O)c(C(=O)O)cn3C1CC1)C2.Cl	0.05 µg/mL
O=C(O)c1cn(-c2ccc(F)cc2)c2c(F)c(N3C[C@@H]4C[C@H]3CN4)c(F)cc2c1=O	0.1 µg/mL (≈ 0.241 µM)
O=C(O)c1cn(-c2ccc(F)cc2)c2cc(N3CCN4CCCC3C4)c(F)cc2c1=O (configuration not stated)	0.01 µg/mL (≈ 0.0235 µM)
Cl.O.O=C(O)c1cn(CCF)c2cc(N3CCN4CCC3CC4)c(F)cc2c1=O	0.05 µg/mL

System: Trueperella pyogenes
Assay: In vitro antibacterial activity against anaerobically grown Actinomyces pyogenes (14D002)
Assay type: functional
Settings: not given
How it was run: as §2

Structure (SMILES)	MIC
Cl.O.O=C(O)c1cn(CCF)c2c(F)c(N3CCN4CCC3CC4)c(F)cc2c1=O	3.13 µg/mL
O=C(O)c1cn(C2CC2)c2c(F)c(N3C[C@@H]4C[C@H]3CN4)c(F)cc2c1=O	0.39 µg/mL (≈ 1.08 µM)
CN1[C@@H]2CCC[C@H]1CN(c1cc3c(cc1F)c(=O)c(C(=O)O)cn3C1CC1)C2.Cl	3.13 µg/mL
O=C(O)c1cn(-c2ccc(F)cc2)c2c(F)c(N3C[C@@H]4C[C@H]3CN4)c(F)cc2c1=O	> 3.13 µg/mL
O=C(O)c1cn(-c2ccc(F)cc2)c2cc(N3CCN4CCCC3C4)c(F)cc2c1=O (configuration not stated)	3.13 µg/mL (≈ 7.36 µM)
Cl.O.O=C(O)c1cn(CCF)c2cc(N3CCN4CCC3CC4)c(F)cc2c1=O	> 3.13 µg/mL
